Active and inactive are the calls of the source. The calls are words filed in the database; no cut-off is given here.
What was measured:
A549 = test: Cytotoxicity against human A549 cells assessed as growth inhibition incubated for 72 hrs by MTT assay; format: functional; settings: A549, 72 h
Method in brief: (§1)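 MTT assay. Stocks of 100 or 50 mM in DMSO. Cells seeded at line-dependent density, grown 24–72 h, then treated across […] for 72 h. Negative control 0.1% DMSO, positive control 1 μM phenylarsine oxide. GI50 is the concentration reducing viability 50% relative to control, averaged over experiments each run in sextuplicate.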

[1] = Cytotoxicity against human U373 cells assessed as growth inhibition incubated for 72 hrs by MTT assay; format: functional, U-373MG ATCC; settings: U373 MG; method in brief: as §1
[2] = Cytotoxicity against human Hs683 cells assessed as growth inhibition incubated for 72 hrs by MTT assay; format: functional; settings: Hs 683, 72 h; method in brief: as §1
MCF7 = test: Cytotoxicity against human MCF7 cells assessed as growth inhibition incubated for 72 hrs by MTT assay; format: functional; settings: MCF7, 72 h; method in brief: as §1
SK-MEL-28 = test: Cytotoxicity against human SK-MEL-28 cells assessed as growth inhibition incubated for 72 hrs by MTT assay; format: functional; settings: SK-MEL-28, 72 h; method in brief: as §1
U-373MG ATCC [3] = test: Cytotoxicity against human U373 cells assessed as necrotic and late apoptotic cells at 35 uM after 72 hrs by Trypan blue assay; format: functional, cell-based
Method in brief: (§2)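 U373 cells treated 72 h, stained with trypan blue and imaged. Cells were then fixed with ice-cold methanol and restained as an internal positive control. Single experiment in triplicate.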

U-373MG ATCC [4] = test: Cytotostatic activity on human U373 cells assessed as change in cell morphology at 35 uM after 72 hrs by videomicroscopic analysis; format: functional, cell-based
U-373MG ATCC [5] = test: Cytotoxicity against human U373 cells assessed as necrotic and late apoptotic cells at 100 uM after 72 hrs by Trypan blue assay; format: functional, cell-based; method in brief: as §2
U-373MG ATCC [6] = test: Cytotostatic activity on human U373 cells assessed as change in cell morphology at 100 uM after 72 hrs by videomicroscopic analysis; format: functional, cell-based
[7] = molecular target: Transient receptor potential cation channel subfamily V member 1 (Homo sapiens) (UniProt Q8NER1); test: Activity at TRPV1 in human MDA-MB--231 cells assessed as transient and synchronous increase in cytosolic Ca2+ level at 80 uM by FURA2-based fluorescence imaging analysis; format: cell-based
Sequence of Transient receptor potential cation channel subfamily V member 1 (Homo sapiens) (Q8NER1 whole entry): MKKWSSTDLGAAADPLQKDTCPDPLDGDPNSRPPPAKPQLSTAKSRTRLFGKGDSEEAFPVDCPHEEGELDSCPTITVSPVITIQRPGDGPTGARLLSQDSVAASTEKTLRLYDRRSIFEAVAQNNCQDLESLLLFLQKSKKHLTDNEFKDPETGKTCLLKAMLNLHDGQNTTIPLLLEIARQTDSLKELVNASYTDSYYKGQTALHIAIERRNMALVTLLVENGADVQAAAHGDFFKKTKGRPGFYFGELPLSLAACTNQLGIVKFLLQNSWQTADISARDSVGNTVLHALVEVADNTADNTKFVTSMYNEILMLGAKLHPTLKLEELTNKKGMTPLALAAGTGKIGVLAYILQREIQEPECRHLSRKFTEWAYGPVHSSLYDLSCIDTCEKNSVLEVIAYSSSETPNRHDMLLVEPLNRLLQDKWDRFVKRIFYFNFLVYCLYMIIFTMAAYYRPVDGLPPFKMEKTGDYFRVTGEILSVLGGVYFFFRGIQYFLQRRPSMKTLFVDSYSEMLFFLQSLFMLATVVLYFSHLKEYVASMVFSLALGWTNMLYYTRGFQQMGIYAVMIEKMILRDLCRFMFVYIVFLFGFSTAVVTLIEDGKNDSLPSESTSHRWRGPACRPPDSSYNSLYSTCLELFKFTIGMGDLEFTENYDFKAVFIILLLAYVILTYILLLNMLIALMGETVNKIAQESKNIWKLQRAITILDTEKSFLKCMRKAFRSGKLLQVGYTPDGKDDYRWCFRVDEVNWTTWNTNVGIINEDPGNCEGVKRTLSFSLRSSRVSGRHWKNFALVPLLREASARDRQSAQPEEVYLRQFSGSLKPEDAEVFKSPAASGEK

[8] = molecular target: Transient receptor potential cation channel subfamily V member 1 (Rattus norvegicus) (UniProt O35433); test: Displacement of [3H]-RTX from vanilloid site of TRPV1 receptor in rat spinal cord at 10 uM incubated for 60 mins by scintillation counting analysis
Sequence of Transient receptor potential cation channel subfamily V member 1 (Rattus norvegicus) (O35433 whole entry): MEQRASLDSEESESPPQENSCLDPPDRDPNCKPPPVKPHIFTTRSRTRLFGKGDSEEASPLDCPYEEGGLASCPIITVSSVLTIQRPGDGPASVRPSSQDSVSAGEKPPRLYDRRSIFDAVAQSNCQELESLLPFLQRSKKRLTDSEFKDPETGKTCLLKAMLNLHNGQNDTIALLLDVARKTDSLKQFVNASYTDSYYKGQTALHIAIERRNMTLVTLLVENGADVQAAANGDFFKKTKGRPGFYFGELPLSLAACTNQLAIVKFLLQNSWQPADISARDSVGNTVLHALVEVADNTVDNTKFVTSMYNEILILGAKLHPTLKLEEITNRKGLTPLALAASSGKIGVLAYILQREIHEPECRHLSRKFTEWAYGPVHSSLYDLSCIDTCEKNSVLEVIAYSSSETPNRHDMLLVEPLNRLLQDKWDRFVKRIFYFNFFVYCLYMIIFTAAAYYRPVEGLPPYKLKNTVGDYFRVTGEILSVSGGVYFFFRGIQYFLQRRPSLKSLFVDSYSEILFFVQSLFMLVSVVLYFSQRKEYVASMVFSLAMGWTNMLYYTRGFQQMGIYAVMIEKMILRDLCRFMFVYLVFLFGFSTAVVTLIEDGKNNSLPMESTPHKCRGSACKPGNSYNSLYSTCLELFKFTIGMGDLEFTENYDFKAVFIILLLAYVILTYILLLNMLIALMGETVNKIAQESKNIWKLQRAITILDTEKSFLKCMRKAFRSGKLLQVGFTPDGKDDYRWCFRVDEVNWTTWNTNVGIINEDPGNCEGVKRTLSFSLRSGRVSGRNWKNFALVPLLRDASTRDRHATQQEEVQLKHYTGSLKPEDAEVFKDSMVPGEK
Method in brief: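 Rat spinal cord homogenized in buffer A (pH 7.4, HEPES/sucrose salts). Membranes collected from a 35,000g spin. Binding run with 0.5 mg/mL membranes, 0.25 mg/mL BSA, 2 nM [3H]-RTX, and compound at 10 μM, for 60 min at 37 °C. Nonspecific binding defined with 100 μM unlabeled RTX. Reaction stopped on ice with α1-acid glycoprotein, then centrifuged and the pellet counted by scintillation. Result is % specific binding, mean ± SEM of 3 experiments.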

[9] = molecular target: Transient receptor potential cation channel subfamily V member 1 (Homo sapiens) (UniProt Q8NER1); test: Activity at TRPV1 in human MDA-MB--231 cells assessed as transient and synchronous increase in cytosolic Ca2+ level at 80 uM in presence of TRPV1 blocker capsazepine by FURA2-based fluorescence imaging analysis; format: cell-based
[10] = Cytotoxicity against human MES-SA/Dx5 cells assessed as growth inhibition incubated for 48 hrs by MTT assay; format: functional; settings: MES-SA/Dx5, 48 h
Method in brief: (§3)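 MTT assay on MES-SA and MES-SA/Dx5 uterine sarcoma cells in RPMI-1640 with 10% FBS. Dx5 cells were selected by stepwise doxorubicin exposure from 100 to 500 nM and maintained in 500 nM doxorubicin. Cells treated 48 h. GI50 is the concentration reducing viability 50% relative to DMSO control, from two independent experiments with 4 replicates each.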

[11] = Cytotoxicity against human MES-SA cells assessed as growth inhibition incubated for 48 hrs by MTT assay; format: functional; method in brief: as §3
Glioma cell [12] = test: Cytotoxicity against cdkn2a-deficient mouse neurosphere glioma cells at 10 uM after 24 hrs; format: functional, cell-based
Method in brief: (§4)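 Primary glioma neurosphere cultures were plated at 0.015×10^6 cells/well (5 replicates) in phenol red-free DMEM-F12. Cells were mixed with bis-AAF-R110 and incubated 2 h at 37 °C, with fluorescence read at 485/520 nm. Signal was blank-subtracted and expressed as fold change over vehicle (mean ± SD, two independent experiments).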

Glioma cell [13] = test: Cytotoxicity against cdkn2a-deficient EGFRvIII amplified mouse neurosphere glioma cells using bis-AAF-R110 as substrate at 10 uM preincubated for 24 hrs followed by substrate addition measured after 2 hrs by fluorescence analysis; format: functional, cell-based; method in brief: as §4
Glioma cell [14] = test: Cytotoxicity against cdkn2a/TRPV1 doubly deficient PDGFB amplified mouse neurosphere glioma cells using bis-AAF-R110 as substrate at 10 uM preincubated for 24 hrs followed by substrate addition measured after 2 hrs by fluorescence analysis; format: functional, cell-based; method in brief: as §4
Glioma cell [15] = test: Cytotoxicity against cdkn2a-deficient EGFRvIII amplified mouse neurosphere glioma cells using bis-AAF-R110 as substrate at 20 uM preincubated for 24 hrs followed by substrate addition measured after 2 hrs by fluorescence analysis; format: functional, cell-based
Method in brief: (§5)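 GBM neurosphere primary cultures carrying cdkn2a deletion with PDGFB or EGFRvIII amplification. Plated at 0.015×10^6 cells/well, 5 replicates per condition, in DMEM-F12 without phenol red. Cell suspension then mixed with bis-AAF-R110 substrate for 2 h at 37 °C and fluorescence read at 485/520 nm. After blank subtraction, signals were normalized to vehicle (=1) to give fold relative cytotoxicity. Mean ± SD of two independent experiments.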

PC-3 = test: Cytotoxicity against docetaxel-resistant human PC3 cells assessed as growth inhibition; format: functional, cell-based
Glioma cell [16] = test: Cytotoxicity against cdkn2a/TRPV1 doubly deficient PDGFB amplified mouse neurosphere glioma cells using bis-AAF-R110 as substrate at 20 uM preincubated for 24 hrs followed by substrate addition measured after 2 hrs by fluorescence analysis; format: functional, cell-based; method in brief: as §5
[17] = molecular target: Transient receptor potential cation channel subfamily V member 1 (Homo sapiens) (UniProt Q8NER1); test: Activity at TRPV1 in human MDA-MB--231 cells assessed as sustained and asynchronous increase in cytosolic Ca2+ level at 20 uM by FURA2-based fluorescence imaging analysis; format: cell-based
U-373MG ATCC [18] = test: Cytotostatic activity on human U373 cells assessed as change in cell morphology at 25 uM after 72 hrs by videomicroscopic analysis; format: functional, cell-based
SCC-25 = test: Cytotoxicity against cisplatin-resistant human SCC25 cells assessed as growth inhibition; format: functional, cell-based
Glioma cell [19] = test: Cytotoxicity against cdkn2a-deficient mouse neurosphere glioma cells at 20 uM after 24 hrs; format: functional, cell-based
SCC-4 = test: Cytotoxicity against docetaxel-resistant human SCC4 cells assessed as growth inhibition; format: functional, cell-based

Row | SMILES | GI50 (A549) | GI50 [1] | GI50 [2] | GI50 (MCF7) | GI50 (SK-MEL-28) | further results
1 | COC(=O)/C=C/C=C/C1=CC[C@H]2C(C)(C)CCC[C@]2(C)[C@H]1C=O | 29 µM | 27 µM | 12 µM | 31 µM | 25 µM | –
2 | C#CCCCOC(=O)/C=C/C1=CC[C@H]2C(C)(C)CCC[C@]2(C)[C@H]1C=O | 30 µM | 35 µM | 33 µM | 30 µM | 36 µM | Activity (U-373MG ATCC [3]): inactive; Activity (U-373MG ATCC [4]): Active
3 | CC1(C)CCC[C@]2(C)[C@@H](C=O)C(C=O)=CC[C@@H]12 [POLYGODIAL] | 90 µM | > 100 µM | 95 µM | 75 µM | 65 µM | Activity (U-373MG ATCC [5]): Active; Activity (U-373MG ATCC [6]): inactive; Activity [7]: Active; inhibition [8]: 76%; Activity [9]: inactive
4 | CC[C@]1(O)C[C@@H]2CN(CCc3c([nH]c4ccccc34)[C@@](C(=O)OC)(c3cc4c(cc3OC)N(C)[C@H]3[C@@](O)(C(=O)OC)[C@H](OC(C)=O)[C@]5(CC)C=CCN6CC[C@]43[C@@H]65)C2)C1 [VINBLASTINE] | – | – | – | – | – | GI50 [10]: 5 µM; GI50 [11]: 6 nM
5 | CC(=O)O[C@H]1C(=O)[C@@]2(C)[C@H]([C@H](OC(=O)c3ccccc3)[C@]3(O)C[C@H](OC(=O)[C@H](O)[C@@H](NC(=O)c4ccccc4)c4ccccc4)C(C)=C1C3(C)C)[C@]1(OC(C)=O)CO[C@@H]1C[C@@H]2O [PACLITAXEL] | – | – | – | – | – | GI50 [10]: 10 µM; GI50 [11]: 7 nM
6 | CC(C)(C)OC(=O)/C=C/C1=CC[C@H]2C(C)(C)CCC[C@]2(C)[C@H]1C=O | 29 µM | 40 µM | 29 µM | 32 µM | 41 µM | –
7 | CCOC(=O)/C=C/C1=CC[C@H]2C(C)(C)CCC[C@]2(C)[C@H]1C=O | 25 µM | 37 µM | 29 µM | 30 µM | 29 µM | –
8 | CC(=O)/C=C/C1=CC[C@H]2C(C)(C)CCC[C@]2(C)[C@H]1C=O | 24 µM | 25 µM | 22 µM | 20 µM | 28 µM | –
9 | CC1(C)CCC[C@]2(C)[C@@H](C=O)C(/C=C/C#N)=CC[C@@H]12 | 27 µM | 36 µM | 28 µM | 31 µM | 42 µM | –
10 | C=C(C)[C@@H]1CCC(C)=C[C@H]1c1c(O)cc(CCCCC)cc1O | – | – | – | – | – | growth inhibition (GI) (Glioma cell [12]): Active; growth inhibition (GI) (Glioma cell [13]): Active; growth inhibition (GI) (Glioma cell [14]): inactive
11 | CCOC(=O)/C(C)=C/C1=CC[C@H]2C(C)(C)CCC[C@]2(C)[C@H]1C=O | 26 µM | 37 µM | 28 µM | 27 µM | 37 µM | –
12 | COC(=O)/C=C/C1=CC[C@H]2C(C)(C)CCC[C@]2(C)[C@H]1C=O | 21 µM | 22 µM | 24 µM | 7 µM | 27 µM | growth inhibition (GI) (Glioma cell [15]): Active; growth inhibition (GI) (PC-3): Active; growth inhibition (GI) (Glioma cell [16]): Active; Activity [17]: Active; Activity (U-373MG ATCC [18]): Active; GI50 [10]: 45 µM; growth inhibition (GI) (SCC-25): Active; growth inhibition (GI) (Glioma cell [19]): Active; Activity [8]: inactive; growth inhibition (GI) (SCC-4): Active; GI50 [11]: 40000 nM
13 | CC1(C)CCC[C@]2(C)[C@@H](C=O)C(/C=C/C(=O)OCc3ccccc3)=CC[C@@H]12 | 28 µM | 39 µM | 31 µM | 27 µM | 39 µM | –

Source: ChEMBL document CHEMBL3627669, “Wittig derivatization of sesquiterpenoid polygodial leads to cytostatic agents with activity against drug resistant cancer cells and capable of pyrrolylation of primary amines” (2015)
